Experiments:
[1] = molecular target: T1, Serine/threonine-protein kinase 17A (Homo sapiens, UniProt Q9UEE5); test: Displacement of tracer K9 from NLuc fused DRAK1 (unknown origin) expressed in HEK293 cells by NanoBRET assay; assay type: cell-based
T1 sequence (Q9UEE5 whole entry): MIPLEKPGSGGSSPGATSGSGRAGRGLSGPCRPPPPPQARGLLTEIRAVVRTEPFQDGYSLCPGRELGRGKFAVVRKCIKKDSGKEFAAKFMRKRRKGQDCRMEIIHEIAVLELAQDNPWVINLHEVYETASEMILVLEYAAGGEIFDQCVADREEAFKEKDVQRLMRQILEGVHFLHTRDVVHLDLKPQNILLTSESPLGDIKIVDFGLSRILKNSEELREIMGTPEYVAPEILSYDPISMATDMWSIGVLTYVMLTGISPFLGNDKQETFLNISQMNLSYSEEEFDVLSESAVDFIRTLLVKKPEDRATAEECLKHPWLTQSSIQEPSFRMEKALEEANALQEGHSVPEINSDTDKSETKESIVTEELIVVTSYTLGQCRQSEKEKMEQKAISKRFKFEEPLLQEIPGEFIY

[2] = molecular target: MAP/microtubule affinity-regulating kinase 3 (Homo sapiens, UniProt P27448); test: Displacement of tracer K9 from NLuc fused MARK3 (unknown origin) expressed in HEK293 cells by NanoBRET assay; assay type: cell-based
Sequence of MAP/microtubule affinity-regulating kinase 3 (P27448 whole entry, the tested form may be a part): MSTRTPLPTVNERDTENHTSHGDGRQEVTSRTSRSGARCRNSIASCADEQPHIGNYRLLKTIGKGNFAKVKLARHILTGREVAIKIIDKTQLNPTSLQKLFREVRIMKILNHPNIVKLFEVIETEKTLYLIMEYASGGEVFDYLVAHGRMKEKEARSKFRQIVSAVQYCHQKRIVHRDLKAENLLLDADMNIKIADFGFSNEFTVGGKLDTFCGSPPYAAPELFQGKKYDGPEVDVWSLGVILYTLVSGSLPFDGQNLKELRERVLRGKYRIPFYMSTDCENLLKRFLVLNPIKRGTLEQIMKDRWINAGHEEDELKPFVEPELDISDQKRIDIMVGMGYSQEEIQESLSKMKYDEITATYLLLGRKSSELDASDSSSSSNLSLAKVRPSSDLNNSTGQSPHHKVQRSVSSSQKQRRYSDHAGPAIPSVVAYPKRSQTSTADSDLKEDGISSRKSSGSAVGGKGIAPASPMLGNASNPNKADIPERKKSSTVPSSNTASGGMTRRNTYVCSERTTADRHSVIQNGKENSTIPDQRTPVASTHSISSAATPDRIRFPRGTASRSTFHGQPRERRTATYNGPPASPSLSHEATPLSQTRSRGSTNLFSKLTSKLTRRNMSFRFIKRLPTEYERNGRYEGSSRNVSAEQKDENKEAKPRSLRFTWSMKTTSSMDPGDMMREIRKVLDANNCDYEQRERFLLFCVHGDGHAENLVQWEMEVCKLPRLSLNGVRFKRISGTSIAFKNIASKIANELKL

[3] = molecular target: T2, MAP/microtubule affinity-regulating kinase 4 (Homo sapiens, UniProt Q96L34); test: Displacement of tracer K5 from NLuc fused MARK4 (unknown origin) expressed in HEK293 cells by NanoBRET assay; assay type: cell-based
T2 sequence (Q96L34 whole entry): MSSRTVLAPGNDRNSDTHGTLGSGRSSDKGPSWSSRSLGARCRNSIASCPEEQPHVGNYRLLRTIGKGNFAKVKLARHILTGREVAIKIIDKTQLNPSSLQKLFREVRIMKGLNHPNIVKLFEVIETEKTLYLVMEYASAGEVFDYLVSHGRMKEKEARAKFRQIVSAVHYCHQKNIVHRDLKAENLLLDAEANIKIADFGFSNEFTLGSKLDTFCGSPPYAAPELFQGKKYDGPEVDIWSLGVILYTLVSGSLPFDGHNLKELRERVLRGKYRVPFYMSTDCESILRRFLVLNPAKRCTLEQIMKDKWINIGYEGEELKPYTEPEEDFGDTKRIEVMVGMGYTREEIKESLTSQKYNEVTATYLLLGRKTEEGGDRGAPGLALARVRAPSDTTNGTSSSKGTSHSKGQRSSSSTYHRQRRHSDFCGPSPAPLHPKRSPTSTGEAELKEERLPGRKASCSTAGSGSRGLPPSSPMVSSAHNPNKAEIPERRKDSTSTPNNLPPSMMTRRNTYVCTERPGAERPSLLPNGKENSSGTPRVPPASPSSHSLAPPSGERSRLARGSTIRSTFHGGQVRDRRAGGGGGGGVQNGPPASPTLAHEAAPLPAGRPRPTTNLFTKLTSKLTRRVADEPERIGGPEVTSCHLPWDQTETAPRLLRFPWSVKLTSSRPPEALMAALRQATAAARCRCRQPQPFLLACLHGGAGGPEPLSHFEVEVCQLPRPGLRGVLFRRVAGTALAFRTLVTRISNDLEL

[4] = molecular target: T3, Serine/threonine-protein kinase TBK1 (Homo sapiens, UniProt Q9UHD2); test: Displacement of tracer K5 from NLuc fused TBK1 (unknown origin) expressed in HEK293 cells by NanoBRET assay; assay type: cell-based
T3 sequence (Q9UHD2 whole entry): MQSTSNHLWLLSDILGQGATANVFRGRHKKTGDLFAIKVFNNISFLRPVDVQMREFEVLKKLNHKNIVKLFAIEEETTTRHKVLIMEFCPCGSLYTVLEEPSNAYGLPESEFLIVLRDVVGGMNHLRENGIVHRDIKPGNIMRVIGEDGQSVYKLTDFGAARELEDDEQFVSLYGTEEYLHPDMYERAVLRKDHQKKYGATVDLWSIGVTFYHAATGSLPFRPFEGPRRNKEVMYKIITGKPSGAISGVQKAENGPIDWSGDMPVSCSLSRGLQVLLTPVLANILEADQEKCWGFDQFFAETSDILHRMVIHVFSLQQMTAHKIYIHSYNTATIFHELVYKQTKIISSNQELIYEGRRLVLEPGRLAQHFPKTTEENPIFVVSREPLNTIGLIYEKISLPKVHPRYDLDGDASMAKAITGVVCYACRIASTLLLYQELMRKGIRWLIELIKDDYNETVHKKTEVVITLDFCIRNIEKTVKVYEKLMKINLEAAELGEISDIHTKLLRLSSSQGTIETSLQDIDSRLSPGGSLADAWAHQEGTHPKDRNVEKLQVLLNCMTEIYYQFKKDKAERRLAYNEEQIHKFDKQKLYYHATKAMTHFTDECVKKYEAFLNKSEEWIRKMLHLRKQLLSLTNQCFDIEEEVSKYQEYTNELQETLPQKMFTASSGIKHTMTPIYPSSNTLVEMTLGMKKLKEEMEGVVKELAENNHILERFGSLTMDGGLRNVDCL
Procedure, shortened: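 HEK293 cells grown in DMEM with 10% FBS at 37 °C, 5% CO2. NanoBRET assay run in dose–response per manufacturer's protocol with tracer K-5 at 0.5 μM. SEM calculated for assays run more than once.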

[5] = Inhibition of human TTBK1 (1 to 479 residues) using Casein as substrate measured after 40 mins in presence of [gamma33P]ATP by scintillation counting method
Procedure, shortened: (§1)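 Eurofins radiometric kinase assay run at ATP equal to Km for each kinase. 9-point dose–response in duplicate gives the IC50.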

[6] = molecular target: T4, Inhibitor of nuclear factor kappa-B kinase subunit epsilon (Homo sapiens, UniProt Q14164); test: Inhibition of full length recombinant human IKKepsilon using casein as substrate incubated for 40 mins in presence of [gamma-33P-ATP] by radiometric scintillation assay; procedure, shortened: as §1
T4 sequence (Q14164 whole entry): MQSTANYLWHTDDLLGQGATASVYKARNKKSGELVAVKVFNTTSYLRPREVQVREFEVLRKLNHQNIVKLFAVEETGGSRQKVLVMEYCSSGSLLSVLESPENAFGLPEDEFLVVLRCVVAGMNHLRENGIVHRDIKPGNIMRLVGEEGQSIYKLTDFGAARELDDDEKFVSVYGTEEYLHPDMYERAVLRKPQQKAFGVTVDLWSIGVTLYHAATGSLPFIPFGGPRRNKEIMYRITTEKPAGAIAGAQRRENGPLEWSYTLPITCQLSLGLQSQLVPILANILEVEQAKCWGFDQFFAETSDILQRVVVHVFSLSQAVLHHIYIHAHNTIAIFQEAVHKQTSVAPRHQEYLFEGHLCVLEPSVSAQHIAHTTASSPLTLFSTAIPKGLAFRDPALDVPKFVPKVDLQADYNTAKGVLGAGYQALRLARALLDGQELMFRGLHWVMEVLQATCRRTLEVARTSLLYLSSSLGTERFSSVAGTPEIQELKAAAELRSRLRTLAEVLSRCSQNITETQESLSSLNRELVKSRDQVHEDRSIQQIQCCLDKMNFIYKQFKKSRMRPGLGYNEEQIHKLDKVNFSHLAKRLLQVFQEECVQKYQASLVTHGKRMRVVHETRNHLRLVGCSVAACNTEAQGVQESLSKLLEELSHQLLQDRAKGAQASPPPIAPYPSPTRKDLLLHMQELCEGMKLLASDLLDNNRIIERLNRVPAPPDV

[7] = molecular target: MAP kinase-interacting serine/threonine-protein kinase 2 (Homo sapiens, UniProt Q9HBH9); test: Inhibition of full length recombinant human MKNK2 using myelin basic protein as substrate incubated for 40 mins in presence of [gamma-33P-ATP] by radiometric scintillation assay; procedure, shortened: as §1
Sequence of MAP kinase-interacting serine/threonine-protein kinase 2 (Q9HBH9 whole entry, the tested form may be a part): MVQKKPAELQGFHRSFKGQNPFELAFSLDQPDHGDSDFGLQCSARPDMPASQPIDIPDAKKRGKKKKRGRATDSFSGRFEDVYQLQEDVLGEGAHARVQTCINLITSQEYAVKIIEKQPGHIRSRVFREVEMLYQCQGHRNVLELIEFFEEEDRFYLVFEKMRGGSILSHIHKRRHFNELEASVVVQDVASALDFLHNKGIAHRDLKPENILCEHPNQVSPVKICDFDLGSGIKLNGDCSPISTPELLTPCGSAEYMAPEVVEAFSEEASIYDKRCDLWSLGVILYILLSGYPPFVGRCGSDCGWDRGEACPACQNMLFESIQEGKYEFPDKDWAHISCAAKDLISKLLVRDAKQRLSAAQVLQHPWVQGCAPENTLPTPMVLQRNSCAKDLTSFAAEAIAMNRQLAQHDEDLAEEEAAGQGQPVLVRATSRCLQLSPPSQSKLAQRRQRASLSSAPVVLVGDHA

[8] = molecular target: Death-associated protein kinase 3 (Homo sapiens, UniProt O43293); test: Inhibition of recombinant human ZIPK (1 to 290 residues) using KKLNRTLSFAEPG as substrate measured after 40 mins in presence of [gamma33P]ATP by radiometric scintillation counting method
Sequence of Death-associated protein kinase 3 (O43293 whole entry, the tested form may be a part): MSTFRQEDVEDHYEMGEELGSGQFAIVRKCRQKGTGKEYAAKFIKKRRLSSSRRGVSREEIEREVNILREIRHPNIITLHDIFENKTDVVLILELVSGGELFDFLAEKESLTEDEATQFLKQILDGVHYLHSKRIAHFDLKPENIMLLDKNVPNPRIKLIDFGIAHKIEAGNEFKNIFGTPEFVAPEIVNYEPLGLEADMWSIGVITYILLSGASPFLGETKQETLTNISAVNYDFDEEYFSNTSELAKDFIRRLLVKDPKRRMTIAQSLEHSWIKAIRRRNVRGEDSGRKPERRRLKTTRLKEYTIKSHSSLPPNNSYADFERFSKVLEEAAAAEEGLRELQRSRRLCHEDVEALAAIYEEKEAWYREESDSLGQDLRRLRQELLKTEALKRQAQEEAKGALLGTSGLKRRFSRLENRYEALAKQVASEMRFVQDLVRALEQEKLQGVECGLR
Procedure, shortened: (§2)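 Eurofins radiometric enzymatic assay with ATP at Km for each kinase. IC50 was derived from a 9-point dose–response curve run in duplicate.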

[9] = molecular target: Macrophage colony-stimulating factor 1 receptor (Homo sapiens, UniProt P07333); test: Inhibition of NanoLuc-fused CSF1R (unknown origin) expressed in HEK293 cells incubated for 2 hrs by NanoBRET assay; assay type: cell-based
[10] = Kinetic solubility of compound in PBS at pH 7.4 incubated for 24 hrs by chemiluminscent nitrogen detection method; assay type: physicochemical; conditions: buffer, pH 7.4, 24 h
Procedure, shortened: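 Filtrates were quantified by total chemiluminescent nitrogen determination against a calibration curve, with correction for background nitrogen from DMSO and medium.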

[11] = Effective permeability in PBS at 7.4 incubated for 5 hrs by PAMPA analysis; assay type: ADME; conditions: pH 7.4, 5 h
Procedure, shortened: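 PAMPA: DMSO stocks were diluted in PBS pH 7.4 and placed in the donor compartment, with PBS pH 7.4 in the acceptor, for 5 h. Both compartments were quantified by CLND against a calibration curve, with background nitrogen correction. Effective permeability was calculated from donor and acceptor concentrations using measured rather than assumed solubility.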

[12] = molecular target: Serine/threonine-protein kinase NIM1 (Homo sapiens, UniProt Q8IY84); test: Inhibition of full length recombinant human NIM1 using KKKVSRSGLYRSPSMPENLNRPR as substrate incubated for 40 mins in presence of [gamma-33P-ATP] by radiometric scintillation assay; procedure, shortened: as §2
Sequence of Serine/threonine-protein kinase NIM1 (Q8IY84 whole entry): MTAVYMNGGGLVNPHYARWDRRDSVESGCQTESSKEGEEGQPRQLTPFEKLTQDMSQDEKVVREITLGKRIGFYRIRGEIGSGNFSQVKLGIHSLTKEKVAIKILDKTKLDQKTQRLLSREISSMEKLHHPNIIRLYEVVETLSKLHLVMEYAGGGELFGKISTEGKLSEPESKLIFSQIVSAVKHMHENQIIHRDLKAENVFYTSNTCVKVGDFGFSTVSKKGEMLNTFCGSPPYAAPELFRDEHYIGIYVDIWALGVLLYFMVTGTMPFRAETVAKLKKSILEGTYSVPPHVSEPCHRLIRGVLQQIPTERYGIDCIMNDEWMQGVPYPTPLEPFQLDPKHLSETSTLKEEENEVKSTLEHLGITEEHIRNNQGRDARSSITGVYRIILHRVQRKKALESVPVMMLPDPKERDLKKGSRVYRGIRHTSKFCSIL

[13] = molecular target: T5, Leucine-rich repeat serine/threonine-protein kinase 2 (Homo sapiens, UniProt Q5S007); test: Inhibition of recombinant human LRRK2 (970 to end residues) using RLGRDKYKTLRQIRQ as substrate incubated for 40 mins in presence of [gamma-33P-ATP] by radiometric scintillation assay; procedure, shortened: as §1
T5 sequence (Q5S007 whole entry): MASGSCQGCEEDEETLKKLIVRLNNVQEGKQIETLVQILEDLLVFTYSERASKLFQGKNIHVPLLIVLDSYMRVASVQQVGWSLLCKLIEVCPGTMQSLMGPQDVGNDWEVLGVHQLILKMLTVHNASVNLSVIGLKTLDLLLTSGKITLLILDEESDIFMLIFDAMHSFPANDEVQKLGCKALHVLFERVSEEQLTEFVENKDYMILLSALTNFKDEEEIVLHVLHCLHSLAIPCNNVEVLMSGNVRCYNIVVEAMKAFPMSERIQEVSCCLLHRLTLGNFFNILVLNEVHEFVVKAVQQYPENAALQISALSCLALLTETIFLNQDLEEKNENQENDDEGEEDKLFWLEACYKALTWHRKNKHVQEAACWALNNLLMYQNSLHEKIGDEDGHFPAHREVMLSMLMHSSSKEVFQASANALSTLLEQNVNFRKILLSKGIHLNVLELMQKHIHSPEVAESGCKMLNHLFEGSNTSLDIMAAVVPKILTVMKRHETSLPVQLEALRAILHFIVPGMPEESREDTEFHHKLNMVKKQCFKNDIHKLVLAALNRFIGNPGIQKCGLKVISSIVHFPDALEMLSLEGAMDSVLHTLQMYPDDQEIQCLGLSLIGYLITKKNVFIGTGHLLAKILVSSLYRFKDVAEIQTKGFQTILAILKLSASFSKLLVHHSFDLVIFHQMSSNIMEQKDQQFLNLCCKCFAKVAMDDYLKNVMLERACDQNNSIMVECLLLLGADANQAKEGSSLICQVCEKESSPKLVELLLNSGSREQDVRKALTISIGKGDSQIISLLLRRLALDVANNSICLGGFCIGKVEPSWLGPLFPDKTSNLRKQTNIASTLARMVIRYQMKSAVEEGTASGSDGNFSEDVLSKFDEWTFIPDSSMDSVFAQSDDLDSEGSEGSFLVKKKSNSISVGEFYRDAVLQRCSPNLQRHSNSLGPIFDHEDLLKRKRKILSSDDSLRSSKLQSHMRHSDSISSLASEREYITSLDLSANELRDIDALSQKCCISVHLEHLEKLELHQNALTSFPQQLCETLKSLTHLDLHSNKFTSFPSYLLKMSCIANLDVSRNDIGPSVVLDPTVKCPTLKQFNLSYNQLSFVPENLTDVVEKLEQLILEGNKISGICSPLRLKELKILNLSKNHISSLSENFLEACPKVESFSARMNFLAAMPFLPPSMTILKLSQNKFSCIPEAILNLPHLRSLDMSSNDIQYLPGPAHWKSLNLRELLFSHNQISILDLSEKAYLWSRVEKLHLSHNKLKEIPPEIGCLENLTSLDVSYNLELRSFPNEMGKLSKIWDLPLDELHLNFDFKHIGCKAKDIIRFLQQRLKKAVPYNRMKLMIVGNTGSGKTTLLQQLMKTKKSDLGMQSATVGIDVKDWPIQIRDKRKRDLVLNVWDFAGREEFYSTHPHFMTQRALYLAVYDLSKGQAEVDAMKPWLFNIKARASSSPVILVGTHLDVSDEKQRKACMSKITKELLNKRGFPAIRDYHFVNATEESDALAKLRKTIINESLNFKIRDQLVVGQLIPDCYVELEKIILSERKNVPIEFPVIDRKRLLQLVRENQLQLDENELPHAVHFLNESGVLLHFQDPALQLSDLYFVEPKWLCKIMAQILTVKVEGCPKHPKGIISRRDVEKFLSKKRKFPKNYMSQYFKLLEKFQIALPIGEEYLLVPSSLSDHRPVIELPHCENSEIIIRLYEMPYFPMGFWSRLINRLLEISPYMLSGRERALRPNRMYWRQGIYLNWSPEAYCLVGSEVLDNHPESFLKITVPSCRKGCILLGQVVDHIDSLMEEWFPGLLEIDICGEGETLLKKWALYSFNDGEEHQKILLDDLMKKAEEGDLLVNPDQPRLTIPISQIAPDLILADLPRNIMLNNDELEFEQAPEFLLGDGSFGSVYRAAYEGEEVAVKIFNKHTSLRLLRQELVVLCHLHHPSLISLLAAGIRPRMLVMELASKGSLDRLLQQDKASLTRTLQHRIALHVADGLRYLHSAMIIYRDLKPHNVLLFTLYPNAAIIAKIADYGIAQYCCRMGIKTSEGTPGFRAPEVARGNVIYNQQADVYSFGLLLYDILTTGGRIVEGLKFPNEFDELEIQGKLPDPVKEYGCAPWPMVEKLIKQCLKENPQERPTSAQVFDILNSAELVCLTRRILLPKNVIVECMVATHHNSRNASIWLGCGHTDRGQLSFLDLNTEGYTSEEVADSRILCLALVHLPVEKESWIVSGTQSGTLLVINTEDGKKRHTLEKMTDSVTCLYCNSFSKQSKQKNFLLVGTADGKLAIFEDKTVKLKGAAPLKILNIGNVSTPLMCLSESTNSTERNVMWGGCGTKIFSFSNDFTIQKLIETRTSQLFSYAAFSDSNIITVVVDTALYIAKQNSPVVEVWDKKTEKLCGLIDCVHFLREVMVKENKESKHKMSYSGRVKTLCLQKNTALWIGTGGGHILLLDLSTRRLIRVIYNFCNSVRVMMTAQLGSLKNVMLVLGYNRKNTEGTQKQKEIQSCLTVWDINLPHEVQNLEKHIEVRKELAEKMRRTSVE

[14] = molecular target: Myosin light chain kinase 2, skeletal/cardiac muscle (Homo sapiens, UniProt Q9H1R3); test: Inhibition of full length recombinant human MYLK2 using KKLNRTLSFAEPG as substrate incubated for 40 mins in presence of [gamma-33P-ATP] by radiometric scintillation assay; procedure, shortened: as §2
[15] = molecular target: T5, Leucine-rich repeat serine/threonine-protein kinase 2; test: Inhibition of NanoLuc-fused LRRK2 (unknown origin) expressed in HEK293 cells incubated for 2 hrs by NanoBRET assay; assay type: cell-based
Procedure, shortened: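 Cellular target engagement by NanoBRET in dose–response, done in singlicate by Carna Biosciences following the manufacturer's protocol. Compounds tested at concentrations up to 10 μM.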

[16] = molecular target: T6, Serine/threonine-protein kinase 17B (Homo sapiens) (UniProt O94768); test: Inhibition of full length recombinant human DRAK2 using KKRPQRRYSNVF as substrate at 1 uM incubated for 120 mins in presence of [gamma-33P-ATP] by radiometric scintillation assay relative to control
T6 sequence (whole entry): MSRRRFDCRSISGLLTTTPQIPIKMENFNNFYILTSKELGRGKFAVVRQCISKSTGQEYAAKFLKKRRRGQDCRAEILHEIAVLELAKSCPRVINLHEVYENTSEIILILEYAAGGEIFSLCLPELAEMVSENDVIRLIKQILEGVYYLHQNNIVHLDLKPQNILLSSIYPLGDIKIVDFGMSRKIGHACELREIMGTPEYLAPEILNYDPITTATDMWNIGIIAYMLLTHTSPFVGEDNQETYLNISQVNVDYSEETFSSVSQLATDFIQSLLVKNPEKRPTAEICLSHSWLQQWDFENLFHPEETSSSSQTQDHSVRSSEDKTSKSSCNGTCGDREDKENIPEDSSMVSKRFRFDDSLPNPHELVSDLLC
Procedure, shortened: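 Eurofins radiometric kinase assay with ATP at Km for each kinase. Compound was tested at a single 1 μM concentration in duplicate, and the result is reported as percent of control.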

Row | SMILES | IC50 [1] [nM] | IC50 [2] [nM] | IC50 [3] [nM] | IC50 [4] [nM] | IC50 [5] [nM] | IC50 [6] [nM] | IC50 [7] [nM] | IC50 [8] [nM] | IC50 [9] [nM] | Kinetic_solubility [10] [µM] | Peff ([11]; BLD = below limit of detection) | IC50 [12] [nM] | IC50 [13] [nM] | IC50 [14] [nM] | IC50 [15] [nM] | Peff [11] | % control [16] [%]
1 | Cc1nn(CC(F)(F)F)cc1Nc1ncc(Br)c(NCc2ccc(S(N)(=O)=O)cc2)n1 | > 10000 | > 10000 | > 10000 | 339 | 37 | 552 | 1370 | > 10000 | > 10000 | 176.9 | Bld |  |  |  |  |  | 
2 | Cc1nn(CC(F)(F)F)cc1Nc1ncc(C2CC2)c(NCCc2c[nH]cn2)n1 | > 10000 | > 10000 | > 10000 | > 10000 |  |  |  |  |  | 171 |  | 4400 | 89 | 1120 | > 10000 | 3.89 10^-7 cm/s | 59
